Shown are actives, neighbours in structure and some others; about 1.3% of the full set was active somewhere.
MLL AF4-AF9 inh = inhibitors of AF4 peptide binding to AF9, primary screen, biochemical, AlphaScreen, biotin-AF4 peptide, FLAG-AF9, single point. Protein AF-9 (Homo sapiens), P42568. inhibition, % at 10 µM. hit rate 0.47% among 350,000. AID 651704, 2012;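 active = every replicate reaching a set inhibition limit, whatever the replicate mean, cut at about 25% in these data; inconclusive = mean inhibition reaches that limit but some replicates miss it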;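 note: 0% = plate neutral control median and 100% = total signal loss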
Target sequence (P42568 whole entry, looked up): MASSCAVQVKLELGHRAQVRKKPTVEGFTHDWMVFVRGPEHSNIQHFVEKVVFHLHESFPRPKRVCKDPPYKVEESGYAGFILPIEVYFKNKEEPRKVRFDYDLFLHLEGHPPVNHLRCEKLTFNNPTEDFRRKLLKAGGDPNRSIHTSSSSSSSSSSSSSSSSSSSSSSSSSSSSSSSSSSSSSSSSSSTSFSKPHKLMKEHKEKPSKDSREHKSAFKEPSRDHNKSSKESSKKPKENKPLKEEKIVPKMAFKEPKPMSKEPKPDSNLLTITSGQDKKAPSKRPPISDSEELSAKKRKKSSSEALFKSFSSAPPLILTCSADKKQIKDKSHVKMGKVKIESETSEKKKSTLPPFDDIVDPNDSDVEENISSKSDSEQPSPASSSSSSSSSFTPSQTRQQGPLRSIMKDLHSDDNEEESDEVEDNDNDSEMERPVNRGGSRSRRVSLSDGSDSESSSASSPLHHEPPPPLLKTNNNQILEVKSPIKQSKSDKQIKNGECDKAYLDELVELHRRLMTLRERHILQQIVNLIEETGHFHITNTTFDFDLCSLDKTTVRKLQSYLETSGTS
GSIS activator = GLuc luminescence reporter in INS-1E cells, primary screen for activators of glucose-dependent secretion of insulin; INS-1E GLuc reporter insulin secretion, 2-3 h; activation, % at 16.6 µM; hit rate 0.61% among 370,000;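 active = lowest replicate activation of at least 40%, so every replicate reaches that level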;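 note: 0% = median of neutral control wells and 100% = median of IBMX positive control wells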
S100A4 inh HTS = inhibitors of S100A4-myosin IIA peptide binding, primary screen, biochemical, fluorescence polarization, TAMRA-MyoIIA peptide; inhibition, % at 10.7 µM; hit rate 0.14% among 360,000;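 active = mean inhibition of at least 70% across replicates, with every replicate also reaching that level; inconclusive = mean inhibition reaches 70% but some replicates fall short; inactive = mean inhibition below 70%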
Target sequence (P26447 whole entry, looked up): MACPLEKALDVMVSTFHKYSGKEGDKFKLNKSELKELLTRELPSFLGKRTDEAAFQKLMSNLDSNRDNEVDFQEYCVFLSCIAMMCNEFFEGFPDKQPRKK
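Material: human S100A4 monomer with TAMRA-labelled myosin IIA peptide; buffer or medium: HEPES pH 7.2 with CaCl2, KCl, NaCl, DTT, Triton; compound dosing: one concentration per compound; schedule: 5 min incubation before reading; benchmarks: neutral control DMSO, positive control TFP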
RAD52 inh = RAD52 DNA annealing inhibitors, primary screen, biochemical, FRET, single point, set 2 | recombinant RAD52 DNA annealing, FRET fluorescence | inhibition, % at 18.7 µM | AID 651710, 2012 | hit rate 0.46% among 360,000 | DNA repair protein RAD52 homolog (Homo sapiens), P43351;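 active = every replicate showing at least 50% inhibition; inconclusive = mean inhibition at least 50% but not in every replicate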
RAD54 inh = inhibitors of human RAD54 branch migration, primary screen, biochemical, fluorescence, single point; RAD54 Holliday junction branch migration, FAM/BHQ fluorescence; DNA repair and recombination protein RAD54-like (Homo sapiens), Q92698; inhibition, % at 10.4 µM; hit rate 0.14% among 360,000;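 active = mean normalized replicate activity at least 40 and at least half of replicates scoring 40 or more; inconclusive = only one of the two criteria met; inactive = mean below 40 and under half of replicates reaching 40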;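 note: 0% = median of neutral control wells and 100% = median of positive control wells; inhibitors cause a drop in the FAM fluorescence signal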
RAD52 DNA ctr = DNA-binding compounds via dye displacement, dose response, artefact control for RAD52 inhibitor project, biochemical, fluorescence polarization, cherry-pick | AID 652128, 2013 | hit rate 8% among 1,000 | Salmon sperm DNA/acridine orange FP displacement | AC50, µM | shares compounds with RAD52 inh;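 active = fitted half-maximal concentration for signal loss at or below twice the highest dose tested, in every separate run, actives reach about 64 µM in these data; inconclusive = runs disagree, or flat partial signal loss, or poor fit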
* = called active by the depositor; i = inactive; ? = inconclusive; . = no result given.

SMILES	MLL AF4-AF9 inh	GSIS activator	S100A4 inh HTS	RAD52 inh	RAD54 inh	RAD52 DNA ctr
COc1cc2c(cc1OC)-c1cc3ccc(OC)c(OC)c3c[n+]1CC2	3.7	17.9	6.1	79.7*	59.9*	i
O=C(O)C[C@@H]1C[C@H]2c3cc(NC(=O)NC4CCCCC4)ccc3O[C@H]2[C@H](CO)O1	-0.6	7.9	-1.8	-12.3	15.3	.
COc1ccc2c3c(n(C)c2c1)[C@H](CO)N(Cc1ccccc1Cl)CC31CCN(C(C)=O)CC1	-1.6	1.0	8.8	-127.0	.	.
CNC[C@@H]1OCCCC[C@@H](C)Oc2ccc(NC(=O)Nc3cccc4ccccc34)cc2C(=O)N([C@@H](C)CO)C[C@H]1C	5.4	-0.2	-21.1	-52.6	-1.9	.
Cc1c(CCOC(=O)c2ccc(Cl)cc2Cl)sc[n+]1CC(=O)c1ccc(Br)cc1	12.9	-26.7	-4.0	36.6	30.4	i
C[C@@H]1CN([C@H](C)CO)C(=O)c2cccc(NS(=O)(=O)c3cn(C)cn3)c2O[C@H]1CN(C)C(=O)Nc1ccc(F)cc1	-2.4	-4.6	2.0	0.4	3.3	.
COc1ccc(O)c(/C=N/n2c(-c3ccco3)csc2=Nc2cccnc2)c1	.	2.9	.	.	.	.
NCc1ccc(OCCCN2CCC(C(O)(C3=CCCC3)c3ccccc3)CC2)cc1 (centres undefined)	.	-13.0	1.6	67.1*	.	i
CCCCCCCCCCOC(=O)Cn1c(COc2ccc(Cl)cc2)[n+](C)c2ccccc21	42.3*	206.6*	-18.5	76.5*	56.9*	i
COc1ccc(NC(=O)Nc2ccc3c(c2)C(=O)N([C@H](C)CO)C[C@@H](C)[C@@H](CN(C)S(=O)(=O)c2cccs2)O3)cc1	-0.5	-24.8	-6.7	-2.7	-0.9	.
CCCCCC[N+](C)(C)CCSSCC[N+](C)(C)CCCCCC	-7.8	6.4	-4.8	-3.8	1.4	.
Nc1ccc(Nc2ccncc2)cc1	15.7	4.3	-1.6	69.5*	30.5	i
C[C@H]1CN([C@@H](C)CO)S(=O)(=O)c2ccc(C#CC3CC3)cc2O[C@H]1CN(C)C(=O)c1ccccn1	1.6	-5.0	-2.0	-0.5	9.9	.
COc1ccc(NC(=O)N(C)C[C@@H]2Oc3ccc(NC(=O)CCCCCC(=O)Nc4ccccc4N)cc3C(=O)N([C@H](C)CO)C[C@@H]2C)cc1	0.9	-2.9	-3.0	-21.0	.	.
COc1ccc2c3c([nH]c2c1)C(C)N(CCC(=O)NN)CC3 (centres undefined)	10.0	-7.5	-2.5	79.3*	27.2	i
CCOC(=O)c1cc(NC(=O)N(C(C)C)C2CCCCC2)c(C)nc1C	-5.2	.	6.2	95.5*	-9.8	i
COc1ccc2nc(NCCNC(=S)NCCCN3CCOCC3)c(C#N)cc2c1	-4.7	29.1	1.0	69.7*	.	i
Cc1noc(C)c1S(=O)(=O)N(C)C[C@@H]1Oc2ccc(NS(=O)(=O)c3cn(C)cn3)cc2CC(=O)N([C@@H](C)CO)C[C@@H]1C	0.0	11.7	8.5	-1.7	2.5	.
CN(C)CC#Cc1ccc([C@H]2[C@H]3CN(CC4CC4)CCCCN3[C@H]2CO)cc1	19.3	8.5	8.3	43.9	-6.4	.
CCN1CCCC1CNC(=O)c1cc(N)ccc1OC (centres undefined)	9.4	30.2	3.1	89.5*	32.3	i
COc1ccccc1NC(=O)N1CCCCN2[C@H](CO)[C@H](c3ccc(-c4ccc(C)cc4)cc3)[C@@H]2C1	4.1	-2.9	1.0	-9.7	2.6	.
COc1ccc(OC)c2nc3c(C(=O)NCCN(C)C)cccc3nc12	-1.3	-6.4	-0.9	104.6*	.	4.71µM*
C[C@H](CO)N1C[C@H](C)[C@H](CN(C)Cc2ccc(Oc3ccccc3)cc2)Oc2c(NC(=O)NC3CCCCC3)cccc2C1=O	5.1	-23.2	4.3	10.0	7.5	.
CCOc1cc(/C=C/c2cccc[n+]2C)ccc1O	-14.0	-3.9	6.7	72.2*	10.6	i
COc1cccc(-c2nn(C)c3sc(C(=O)NCCCN(C)Cc4ccccc4)cc23)c1	1.8	.	-5.9	12.1	20.8	.
SMILES	MLL AF4-AF9 inh	GSIS activator	S100A4 inh HTS	RAD52 inh	RAD54 inh	RAD52 DNA ctr
C[C@@H]1CN([C@H](C)CO)C(=O)c2cc(N(C)C)ccc2O[C@@H]1CN(C)C(=O)Nc1cccc2ccccc12	3.1	7.0	-7.1	0.6	-5.8	.
COC(=O)c1ccc(Nc2cc(C)nc3ccccc23)cc1	8.5	7.9	-4.6	5.2	10.5	.
O=C(c1ccccc1F)N1CC(=O)N2[C@@H](CO)[C@@H](c3ccc(C#Cc4ccc(F)cc4)cc3)[C@@H]2C1	0.1	-8.8	5.2	-13.0	.	.
O=C(C1CCCC1)N1CCC(CC2CC(c3ccc(Cl)cc3)=NO2)(C(=O)NCC2CCCCC2)CC1 (centres undefined)	1.5	-31.7	-2.5	99.3*	0.7	i
CN1CCN(c2ccc(Cl)cc2NC(=O)CCN2C(=O)c3ccccc3C2=O)CC1	24.3	-20.1	-0.9	82.6*	.	i
CN1CCN(CCCN2c3ccccc3Sc3ccc(Cl)cc32)CC1	35.6*	.	-6.3	79.4*	13.2	i
CCCCCCCCCCCCCCCC(O)C[N+](C)(C)CCO (centres undefined)	3.3	363.2*	-11.0	80.1*	.	35.4µM*
Oc1ccccc1/C=N/[n+]1ccccc1	5.5	12.0	-4.2	58.2*	-6.7	i
CCOc1cccc2sc(N(CCCN(C)C)C(=O)c3ccc(S(=O)(=O)N4CCc5ccccc5C4)cc3)nc12	-0.4	-33.8	4.2	54.9*	10.8	i
CCN(CC)CCCNc1nc2ccccc2c2[nH]c3ccc(OC)cc3c12	?	-13.9	4.1	105.5*	.	6.48µM*
Cc1noc(C)c1NC(=O)N(C)C[C@@H]1Oc2cc(C#CCC3CCCC3)ccc2S(=O)(=O)N([C@H](C)CO)C[C@H]1C	?	-15.1	-1.0	19.7	-1.7	.
CC(C)N1CCc2c(sc(NC(=O)c3nc4ccccc4s3)c2C(N)=O)C1	4.0	-8.1	-2.0	68.3*	.	i
CCCCCCCCCCOC(=O)Cn1c(COc2ccccc2)[n+](C)c2ccccc21	?	127.4*	2.1	70.1*	?	i
CCCCCCCCCCCCCCCC[N+](C)(C)CC	-0.1	298.0*	3.2	81.2*	51.0*	?
COc1ccc(/C=N/Nc2nc(-c3cccc(S(=O)(=O)N4CCCC4)c3)cs2)c(OC)c1	9.6	.	14.8	96.0*	.	i
CCCC#Cc1ccc2c(c1)[C@@H]1[C@@H](CCN1C(=O)C1CCC1)[C@@H](CO)N2	.	-15.4	.	.	.	.
CCCCOC(=O)Cn1c(=O)n(CC(=O)OCCCC)c2ccccc21	.	-12.2	.	.	-2.8	.
CCOC(=O)c1cc(NC(=O)N(C(C)C)C(C)C)c(C)nc1C	.	.	.	.	-1.7	.

Screening results: PubChem BioAssay, Broad Institute
